pIC50: −log10 of the molar value. The source made the active and inactive calls. The rule behind the calls is not given here. Some results are limits rather than exact numbers.

Data set [1] in a line: Solubility of compound in water. In kind it is physicochemical. Conditions: buffer.
Data set [2] can be described thus: Cytostatic activity against human HaCaT cells assessed as cell survival up to 25 uM measured after 72 hrs by MTT assay relative to control. In kind it is functional. Background: Tetrazolium dyes change colour on reduction, which living cells bring about.
A short description of data set [3]: Cytostatic activity against human MCF7 cells assessed as cell survival up to 25 uM measured after 72 hrs by MTT assay relative to control. The data set is classed as functional.
A short description of data set [4]: Cytostatic activity against human NHEK cells assessed as cell survival up to 25 uM measured after 72 hrs by MTT assay relative to control. In kind it is ADME, cell-based. The following applies: read-out: Survival.
Data set [5] concerns HepG2. In words: Induction of apoptosis in human HepG2 cells assessed as necrotic cells at 0.11 uM measured after 48 hrs by Annexin V-FITC/propidium iodide staining-based flow cytometric analysis relative to control. In kind it is functional. On the technique in general: Flow cytometry measures light scatter and fluorescence of single cells or particles in a stream.
Data set [6] is described as follows: Cytostatic activity against human MDA-MB-231 cells assessed as cell survival up to 25 uM measured after 72 hrs by MTT assay relative to control. In kind it is functional.
Data set [7] can be described thus: Cell cycle arrest in human HepG2 cells assessed as decrease in S phase at growth inhibitory IC50 measured after 24 hrs by propidium iodide-staining based FACS analysis. The data set is classed as functional.
The nature of data set [8]: Growth inhibition of human K562 cells measured after 72 hrs by MTT assay. In kind it is functional, cell-based. Conditions: K562, 72 h. In outline:
(§1)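 Cells seeded at 1 x 10^4/100 µL, treated 24 h later with drug diluted from 2 mmol/L DMSO stock (0.01% DMSO final), 72 h incubation. MTT added for 3 h at 37°C, formazan dissolved in 0.1 N HCl/isopropanol, OD read at 550/630 nm. Eight replicates per concentration, mean ± SD. IC50 from curve fitting. Cells kept at 37°C in humidified CO2.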

Data set [9] can be described thus: Antiproliferative activity against human MCF10A cells measured after 72 hrs by MTT assay. In kind it is cell-based. The following applies: MCF-10A. In outline:
(§2)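 Cells seeded at 1 × 10^4 per well and left 24 h, then exposed to graded compound concentrations (stock 2 mmol/L in DMSO, final DMSO 0.01% in medium) for 72 h at 37 °C in humidified CO2. MTT (5 mg/mL) added for 3 h; formazan dissolved in 0.1 N HCl/isopropanol and read at 550/630 nm. Eight replicate wells per concentration; IC50 from curve fitting.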

Data set [10] in a line: Growth inhibition of human EAhy926 cells measured after 72 hrs by MTT assay. Conditions: EA.hy 926, 72 h. The data set is classed as functional, cell-based. In outline:
as §1

Data set [11] can be described thus: Cell cycle arrest in human HepG2 cells assessed as >4N DNA content at growth inhibitory IC50 measured after 24 hrs by propidium iodide-staining based FACS analysis relative to control. The data set is classed as functional. On the set-up: scale not given: the % may be the effect or the level left.
For data set [12], the system named is EA.hy 926. In words: Induction of apoptosis in human EAhy926 cells assessed as increase in apoptotic cells at growth inhibitory IC50 measured after 48 hrs by Annexin V-FITC/propidium iodide staining-based flow cytometric analysis relative to control. In kind it is functional, cell-based.
Data set [13] has as its system EA.hy 926. The data set is described as follows: Antiangiogenic activity against human EAhy926 assessed as inhibition of capillary tube formation at 0.11 uM after 72 hrs by matrigel assay. In kind it is functional. A digest of the protocol: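 EA.hy 926 cells (4 x 10^4) plated onto Matrigel pre-set 30 min at 37°C in complete DMEM; after 24 h medium replaced by EBM2 alone (control) or EBM2 with 0.28 µM or 0.11 µM drug. Capillary tube formation followed by inverted microscopy up to 72 h.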

Data set [14] in a line: Antiproliferative activity against CA-4-resistant human HT-29 cells measured after 72 hrs by MTT assay. The data set is classed as functional, cell-based. Conditions: HT-29, 72 h. In outline: as §2
A short description of data set [15]: Cell cycle arrest in human HepG2 cells assessed as decrease in G0/G1 phase at growth inhibitory IC50 measured after 24 hrs by propidium iodide-staining based FACS analysis. The data set is classed as functional.
Data set [16] can be described thus: Cell cycle arrest in human HepG2 cells assessed as accumulation in G2/M phase at growth inhibitory IC50 measured after 8 hrs by propidium iodide-staining based FACS analysis (reference value: 28%). On the set-up: scale not given: the % may be the effect or the level left. In kind it is functional.
Data set [17] in a line: Antiproliferative activity against CA-4-resistant human A549 cells measured after 72 hrs by MTT assay. The following applies: A549, 72 h. In kind it is functional, cell-based. In outline:
as §2

Data set [18] is described as follows: Antiproliferative activity against mouse Colon 26 cells measured after 72 hrs by MTT assay. The data set is classed as functional, cell-based. Conditions: Colon 26, 72 h. In outline: as §2
Data set [19] has as its system HepG2. In words: Induction of apoptosis in human HepG2 cells assessed as increase in apoptotic cells at growth inhibitory IC50 measured after 48 hrs by Annexin V-FITC/propidium iodide staining-based flow cytometric analysis relative to control. In kind it is functional, cell-based.
Data set [20] is filed under the species Sus scrofa. The data set is described as follows: Induction of porcine brain tubulin polymerization assessed as time required to reach maxium effect at 10 uM measured every 1 min for 40 mins in presence of GTP.
Data set [21] is filed under the species Sus scrofa. The data set is described as follows: Inhibition of porcine brain tubulin polymerization at 50 uM measured every 1 min for 40 mins in presence of GTP.
The species named for data set [22] is Sus scrofa. In words: Inhibition of porcine brain tubulin polymerization at 10 uM measured every 1 min for 40 mins in presence of GTP.
The nature of data set [23]: Cell cycle arrest in human HepG2 cells assessed as accumulation of cells with 4N DNA content at growth inhibitory IC50 measured after 24 hrs by propidium iodide-staining based FACS analysis relative to control. In kind it is functional. Also on record: scale not given: the % may be the effect or the level left.
Data set [24] in a line: Cell cycle arrest in human HepG2 cells assessed as decrease in accumulation of G2/M phase at growth inhibitory IC50 measured after 72 hrs by propidium iodide-staining based FACS analysis. In kind it is functional.
Data set [25] deals with EA.hy 926. In words: Induction of apoptosis in human EAhy926 cells assessed as necrotic cells at 0.11 uM measured after 48 hrs by Annexin V-FITC/propidium iodide staining-based flow cytometric analysis relative to control. The data set is classed as functional.
A short description of data set [26]: Cell cycle arrest in human HepG2 cells assessed as accumulation of hypoploid sub-G1 cells at growth inhibitory IC50 measured after 72 hrs by propidium iodide-staining based FACS analysis. In kind it is functional.
Data set [27] can be described thus: Growth inhibition of human HepG2 cells measured after 72 hrs by MTT assay. In kind it is functional, cell-based. The following applies: HepG2, 72 h. In outline: as §1

Regarding `COc1ccc(/C=C\c2cc(OC)c(OC)c(OC)c2)cc1N.Cl`, the solubility entry in data set [1] was “Soluble”.

With `COc1ccc(/C=C\c2cc(OC)c(OC)c(OC)c2)cc1O` [COMBRETASTATIN A4], the Survival in data set [2] is given as 15%; in data set [3], 35%; in [6], 50%. The viability at 72 h in data set [4] came out at 40%. In addition, the Activity in data set [5] was 20%; in data set [11], 9%; in [16], 33%; in data set [23] it was 77%; in data set [25], 20%. Also, the outcome in data set [7], in data set [12], in data set [15], in data set [19], in data set [24] and in data set [26] was Active. Also, the negative logarithm of the IC50 (pIC50) was over 7.00 in [8]; 5.93 in data set [9]; 6.77 in [10]; 5.58 in data set [14]; 5.52 in data set [17]; 6.36 in data set [18]. Besides, the pIC50 in data set [27] was 6.96. The inhibition result in data set [13], in data set [21] and in data set [22] was “Active” in each case. In addition, the TIME in [20] is 0.383 h.

One may read the pIC50 as −log10 of the IC50, conventionally taken in molar units.
